Activity calls are given as the source filed them. The calls are words filed in the database; no cut-off is given here.
Experiments:
[1] = test system: 1321-N1; experiment: Selectivity for human FFA1 receptor expressed in human 1321N1 cells over 5HT2A receptor; type: cell-based
[2] = test system: 1321-N1; experiment: Selectivity for human FFA1 receptor expressed in human 1321N1 cells over 5HT3 receptor; type: cell-based
[3] = test system: 1321-N1; experiment: Selectivity for human FFA1 receptor expressed in human 1321N1 cells over 5HT6 receptor; type: cell-based
[4] = test system: 1321-N1; experiment: Selectivity for human FFA1 receptor expressed in human 1321N1 cells over sst receptor; type: cell-based
[5] = test system: 1321-N1; experiment: Selectivity for human FFA1 receptor expressed in human 1321N1 cells over V1a receptor; type: cell-based
[6] = test system: 1321-N1; experiment: Selectivity for human FFA1 receptor expressed in human 1321N1 cells over Kv channel; type: cell-based
[7] = test system: 1321-N1; experiment: Selectivity for human FFA1 receptor expressed in human 1321N1 cells over Cl- channel; type: cell-based
[8] = test system: 1321-N1; experiment: Selectivity for human FFA1 receptor expressed in human 1321N1 cells over dopamine transporter; type: cell-based
[9] = test system: 1321-N1; experiment: Selectivity for human FFA1 receptor expressed in human 1321N1 cells over 5HT transporter; type: cell-based
[10] = Chemical stability of the compound in PBS at 37 degC for 12 days; type: physicochemical; details: read-out: Stability
Outline: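 Stability followed in PBS at 37 °C over 12 days.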

[11] = Plasma protein binding in human; type: ADME, cell-free; details: read-out: PPB (converted)
[12] = test system: Liver; experiment: Metabolic stability in human liver S9 fraction; type: ADME, subcellular
[13] = target: T1, CYP1A2 (Homo sapiens, UniProt P05177); experiment: Inhibition of CYP1A2 at 10 uM; type: ADME
T1 sequence (P05177 whole entry): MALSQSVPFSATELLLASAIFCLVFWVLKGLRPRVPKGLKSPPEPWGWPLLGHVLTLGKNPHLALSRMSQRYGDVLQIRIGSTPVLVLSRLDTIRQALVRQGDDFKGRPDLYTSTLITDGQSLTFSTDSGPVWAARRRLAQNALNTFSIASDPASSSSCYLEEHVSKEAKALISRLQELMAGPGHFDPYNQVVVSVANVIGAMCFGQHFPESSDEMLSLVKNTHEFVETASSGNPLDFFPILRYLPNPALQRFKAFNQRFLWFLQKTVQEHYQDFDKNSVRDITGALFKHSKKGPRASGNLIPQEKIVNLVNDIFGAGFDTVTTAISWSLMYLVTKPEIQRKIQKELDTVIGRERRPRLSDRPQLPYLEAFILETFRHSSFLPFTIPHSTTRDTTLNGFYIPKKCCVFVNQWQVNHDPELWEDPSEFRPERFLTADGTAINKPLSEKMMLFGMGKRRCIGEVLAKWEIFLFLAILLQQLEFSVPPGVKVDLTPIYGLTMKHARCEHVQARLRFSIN

[14] = target: CYP2C19 (Homo sapiens, UniProt P33261); experiment: Inhibition of CYP2C19 at 10 uM; type: ADME
[15] = target: CYP2D6 (Homo sapiens, UniProt P10635); experiment: Inhibition of CYP2D6 at 10 uM; type: ADME
[16] = Apparent permeability from apical to basolateral side of human Caco2/TC7 cells; type: ADME, cell-based; details: Caco-2
Outline: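 Caco-2 TC7 monolayers, apical to basolateral transport at pH 6.5 apical/7.4 basolateral.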

[17] = Apparent permeability across methotrexate treated human HT-29 cells; type: ADME, cell-based
Outline: (§1)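 HT29-MTX mucus-producing cells, passage 32, grown 23 days (TEER > 750 Ω cm²). Compound at 100 μM (10 mM DMSO stock diluted 1:100 in buffer). […] Non-permeated drug measured for recovery. Monolayer integrity checked by 20 μM carboxyfluorescein after 1 h and TEER.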

[18] = Permeability across methotrexate treated human HT-29 cells assessed as compound recovery; type: ADME, cell-based; details: read-out: Activity; outline: as §1
[19] = target: Free fatty acid receptor 1 (Rattus norvegicus) (UniProt Q8K3T4); experiment: Agonist activity at FFA1 receptor in rat INS-1E cells assessed as movement of cellular constitiuent by DMR assay; type: functional, cell-based
Outline: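 Label-free DMR on an Epic optical biosensor. Rat INS-1E cells, 30 000/well on fibronectin-coated 384-well sensor plates, cultured 20–24 h to confluence. Washed in HBSS/20 mM HEPES and equilibrated 1 h at 28 °C. Baseline read, compound added, wavelength shift (pm) monitored ≥5000 s. Antagonist line: 0.3 μM agonist with the FFA1 antagonist over a concentration range, pIC50 derived, n = 4.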

[20] = target: Free fatty acid receptor 1 (Rattus norvegicus) (UniProt Q8K3T4); experiment: Agonist activity at FFA1 receptor in rat INS-1E cells assessed as increase in glucose-stimulated insulin production at 10 uM after 1 hr by radioimmunoassay in presence of 2.8 mM glucose; type: functional, cell-based
Outline: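 Rat INS-1E cells seeded at 100 000 cells/mL in 24-well plates for 2 days. Incubated 1 h at 37 °C in pH 7.4 HEPES-bicarbonate saline with 1 mM CaCl2 and 0.5 g/L fatty-acid-free BSA plus test substance. Secreted insulin and acid-ethanol-extracted content measured by radioimmunoassay. Mean ± SE, n = 8.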

[21] = Octanol-water partition coefficient, log D of the compound at pH 7.4 by HPLC analysis; type: physicochemical
Outline: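 Distribution between n-octanol and water (PBS), pH 7.4, determined experimentally.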

[22] = test system: HEK293; experiment: Selectivity for human FFA1 receptor expressed in human 1321N1 cells over human FFA2 receptor expressed in HEK293 cells at 10 uM; type: cell-based
[23] = test system: 1321-N1; experiment: Selectivity for human FFA1 receptor expressed in human 1321N1 cells over PPARgamma receptor; type: cell-based
[24] = test system: 1321-N1; experiment: Selectivity for human FFA1 receptor expressed in human 1321N1 cells over A1 receptor; type: cell-based
[25] = test system: 1321-N1; experiment: Selectivity for human FFA1 receptor expressed in human 1321N1 cells over alpha1 receptor; type: cell-based
[26] = test system: 1321-N1; experiment: Selectivity for human FFA1 receptor expressed in human 1321N1 cells over beta1 receptor; type: cell-based
[27] = test system: 1321-N1; experiment: Selectivity for human FFA1 receptor expressed in human 1321N1 cells over beta2 receptor; type: cell-based
[28] = test system: 1321-N1; experiment: Selectivity for human FFA1 receptor expressed in human 1321N1 cells over B2 receptor; type: cell-based
[29] = test system: 1321-N1; experiment: Selectivity for human FFA1 receptor expressed in human 1321N1 cells over CCK1 receptor; type: cell-based
[30] = test system: 1321-N1; experiment: Selectivity for human FFA1 receptor expressed in human 1321N1 cells over D1 receptor; type: cell-based
[31] = test system: 1321-N1; experiment: Selectivity for human FFA1 receptor expressed in human 1321N1 cells over […]; type: cell-based
[32] = test system: 1321-N1; experiment: Selectivity for human FFA1 receptor expressed in human 1321N1 cells over ETA receptor; type: cell-based
[33] = test system: 1321-N1; experiment: Selectivity for human FFA1 receptor expressed in human 1321N1 cells over CXCR2 receptor; type: cell-based
[34] = test system: 1321-N1; experiment: Selectivity for human FFA1 receptor expressed in human 1321N1 cells over CCR1 receptor; type: cell-based
[35] = test system: 1321-N1; experiment: Selectivity for human FFA1 receptor expressed in human 1321N1 cells over H2 receptor; type: cell-based
[36] = test system: 1321-N1; experiment: Selectivity for human FFA1 receptor expressed in human 1321N1 cells over M2 receptor; type: cell-based
[37] = test system: 1321-N1; experiment: Selectivity for human FFA1 receptor expressed in human 1321N1 cells over NK3 receptor; type: cell-based
[38] = test system: 1321-N1; experiment: Selectivity for human FFA1 receptor expressed in human 1321N1 cells over Mu receptor; type: cell-based
[39] = test system: 1321-N1; experiment: Selectivity for human FFA1 receptor expressed in human 1321N1 cells over 5HT1A receptor; type: cell-based
[40] = test system: 1321-N1; experiment: Selectivity for human FFA1 receptor expressed in human 1321N1 cells over 5HT1B receptor; type: cell-based

Chain of Free fatty acid receptor 1 (Rattus norvegicus) (Q8K3T4 whole entry): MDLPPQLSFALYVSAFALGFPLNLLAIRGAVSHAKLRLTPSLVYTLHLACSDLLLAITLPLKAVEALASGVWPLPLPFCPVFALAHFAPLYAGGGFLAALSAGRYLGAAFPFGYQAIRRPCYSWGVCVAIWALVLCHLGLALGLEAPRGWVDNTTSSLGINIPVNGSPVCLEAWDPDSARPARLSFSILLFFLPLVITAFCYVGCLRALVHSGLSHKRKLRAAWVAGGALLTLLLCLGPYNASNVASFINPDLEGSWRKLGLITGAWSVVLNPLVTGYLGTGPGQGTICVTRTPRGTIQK
Chain of CYP2C19 (P33261 whole entry): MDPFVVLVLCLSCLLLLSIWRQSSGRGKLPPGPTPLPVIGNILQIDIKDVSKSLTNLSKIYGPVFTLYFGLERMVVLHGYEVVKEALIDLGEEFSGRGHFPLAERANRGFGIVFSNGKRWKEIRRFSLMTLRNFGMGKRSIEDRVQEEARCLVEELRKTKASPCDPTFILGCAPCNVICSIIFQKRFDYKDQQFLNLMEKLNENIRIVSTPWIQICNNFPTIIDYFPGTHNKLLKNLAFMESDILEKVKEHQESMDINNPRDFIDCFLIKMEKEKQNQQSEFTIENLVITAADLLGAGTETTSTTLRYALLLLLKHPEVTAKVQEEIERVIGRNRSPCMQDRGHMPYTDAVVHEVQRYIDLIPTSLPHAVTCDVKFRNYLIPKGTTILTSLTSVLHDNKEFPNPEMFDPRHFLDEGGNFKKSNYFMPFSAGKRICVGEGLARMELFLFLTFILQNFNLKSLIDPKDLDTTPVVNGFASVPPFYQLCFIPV
Chain of CYP2D6 (P10635 whole entry): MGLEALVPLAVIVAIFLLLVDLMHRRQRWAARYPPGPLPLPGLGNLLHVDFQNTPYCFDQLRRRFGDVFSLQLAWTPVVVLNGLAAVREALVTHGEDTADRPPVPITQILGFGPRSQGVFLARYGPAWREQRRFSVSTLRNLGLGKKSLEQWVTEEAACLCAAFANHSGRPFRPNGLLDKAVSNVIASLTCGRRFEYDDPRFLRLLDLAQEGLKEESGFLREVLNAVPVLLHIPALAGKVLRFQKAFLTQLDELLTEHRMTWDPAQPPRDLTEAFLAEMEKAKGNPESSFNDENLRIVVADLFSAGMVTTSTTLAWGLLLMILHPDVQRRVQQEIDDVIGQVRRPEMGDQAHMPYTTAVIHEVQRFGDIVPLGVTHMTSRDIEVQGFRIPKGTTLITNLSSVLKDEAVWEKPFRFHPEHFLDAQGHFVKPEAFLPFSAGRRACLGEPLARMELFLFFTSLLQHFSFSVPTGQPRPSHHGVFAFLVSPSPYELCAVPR

O=C(O)CCc1ccc(C#Cc2cc(Cl)nc(Cl)c2)cc1
Selectivity ratio [1]: > 100 | Selectivity ratio [2]: > 100 | Selectivity ratio [3]: > 100 | Selectivity ratio [4]: > 100 | Selectivity ratio [5]: > 100 | Selectivity ratio [6]: > 100 | Selectivity ratio [7]: > 100 | Selectivity ratio [8]: > 100 | Selectivity ratio [9]: > 100 | remaining at 288 h [10]: 99.9% | fraction unbound [11]: 0.031 | Stability [12]: 97% | inhibition at 10 µM [13]: -7% | inhibition at 10 µM [14]: -7% | inhibition at 10 µM [15]: 5% | Papp A→B [16]: 112 ×10⁻⁶ cm/s | Papp [17]: 16.4 ×10⁻⁶ cm/s | recovery [18]: 63% | Activity [19]: Active | Activity [20]: inactive | logD [21]: 1.97 | Selectivity ratio [22]: > 100 | Selectivity ratio [23]: > 100 | Selectivity ratio [24]: > 100 | Selectivity ratio [25]: > 100 | Selectivity ratio [26]: > 100 | Selectivity ratio [27]: > 100 | Selectivity ratio [28]: > 100 | Selectivity ratio [29]: > 100 | Selectivity ratio [30]: > 100 | Selectivity ratio [31]: > 100 | Selectivity ratio [32]: > 100 | Selectivity ratio [33]: > 100 | Selectivity ratio [34]: > 100 | Selectivity ratio [35]: > 100 | Selectivity ratio [36]: > 100 | Selectivity ratio [37]: > 100 | Selectivity ratio [38]: > 100 | Selectivity ratio [39]: > 100 | Selectivity ratio [40]: > 100

Reference: ChEMBL document CHEMBL1828561, “Identification of a potent and selective free fatty acid receptor 1 (FFA1/GPR40) agonist with favorable physicochemical and in vitro ADME properties” (J Med Chem, 2011)
